Reference: ChEMBL document CHEMBL1140930 (J Med Chem, 2009)

Tests used:
[1] = Cell cycle arrest in human KB/HeLa cells assessed as G1 phase accumulation at 31.6 nM after 24 hrs by FACS analysis; type: functional, cell-based
Outline: (§1)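 Subconfluent KB/HeLa cells exposed to a range of compound concentrations for 24 h at 37 °C, then detached and fixed in 70% ethanol. DNA stained with propidium iodide after RNase digestion and measured by flow cytometry. Cell-cycle phase fractions taken from cell cycle analysis software. At least two replicates.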

[2] = Cell cycle arrest in human KB/HeLa cells assessed as S phase accumulation at 1 nM after 24 hrs by FACS analysis; type: functional, cell-based; outline: as §1
[3] = test system: RKO; assay: Antiproliferative activity against human RKO cells containing ecdysone-inducible expression vector of p27kipl by XTT assay; type: functional, cell-based
Outline: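 RKO cells carried an ecdysone-inducible p27Kip1 vector and were tested with and without induction. On day 1 they were plated with or without 3 µM ponasterone A, which gives G1 arrest, at 2 × 10⁴ cells/well induced or 6 × 10³ not induced, then held 24 h at 37 °C. Compound was then added for 48 h at 37 °C, followed by a standard XTT assay. IC50 came from nonlinear regression, n ≥ 2.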

[4] = Cell cycle arrest in human KB/HeLa cells assessed as G2/M phase accumulation at 3.16 nM after 24 hrs by FACS analysis; type: functional, cell-based; outline: as §1
[5] = Cell cycle arrest in human KB/HeLa cells assessed as S phase accumulation at 10 nM after 24 hrs by FACS analysis; type: functional, cell-based; outline: as §1
[6] = Antiproliferative activity against human KB/HeLa cells by XTT assay; type: functional, cell-based
Outline: (§2)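 XTT metabolic read-out. Cells seeded at 1 × 10³–8 × 10⁴ cells/well for logarithmic growth and exposed to graded concentrations for 48 h. At least two replicates. IC50 from nonlinear regression of dose-response curves. LT12/MDR: rat LT12 with ectopic human MDR-1. L1210/VCR: MDR-1 expressing, MRP-1 negative.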

[7] = Cell cycle arrest in human KB/HeLa cells assessed as G2/M phase accumulation at 1000 nM after 24 hrs by FACS analysis; type: functional, cell-based; outline: as §1
[8] = test system: SF-268; assay: Antiproliferative activity against human SF268 cells by XTT assay; type: functional, cell-based; outline: as §2
[9] = biological target: T1, Tubulin (Sus scrofa, UniProt P02554+P02550); assay: Displacement of [3H]paclitaxel from pig biotinylated tubulin after 2 hrs by SPA; type: protein assay
[10] = Cell cycle arrest in human KB/HeLa cells assessed as G2/M phase accumulation at 0.3 nM after 24 hrs by FACS analysis; type: functional, cell-based; outline: as §1
[11] = Cell cycle arrest in human KB/HeLa cells assessed as G1 phase accumulation at 3.16 nM after 24 hrs by FACS analysis; type: functional, cell-based; outline: as §1
[12] = Cell cycle arrest in human KB/HeLa cells assessed as S phase accumulation at 3.16 nM after 24 hrs by FACS analysis; type: functional, cell-based; outline: as §1
[13] = Cell cycle arrest in human KB/HeLa cells assessed as G2/M phase accumulation at 0.1 nM after 24 hrs by FACS analysis; type: functional, cell-based; outline: as §1
[14] = Cell cycle arrest in human KB/HeLa cells assessed as S phase accumulation at 316 nM after 24 hrs by FACS analysis; type: functional, cell-based; outline: as §1
[15] = Cell cycle arrest in human KB/HeLa cells assessed as G1 phase accumulation at 1 nM after 24 hrs by FACS analysis; type: functional, cell-based; outline: as §1
[16] = Cell cycle arrest in human KB/HeLa cells assessed as G2/M phase accumulation at 31.6 nM after 24 hrs by FACS analysis; type: functional, cell-based; outline: as §1
[17] = biological target: T1, Tubulin; assay: Displacement of [3H]Colchicine from pig biotinylated tubulin after 2 hrs by SPA; type: protein assay
[18] = Cell cycle arrest in human KB/HeLa cells assessed as S phase accumulation at 0.1 nM after 24 hrs by FACS analysis; type: functional, cell-based; outline: as §1
[19] = Cell cycle arrest in human KB/HeLa cells assessed as G1 phase accumulation at 10 nM after 24 hrs by FACS analysis; type: functional, cell-based; outline: as §1
[20] = Cell cycle arrest in human KB/HeLa cells assessed as G1 phase accumulation at 0.1 nM after 24 hrs by FACS analysis; type: functional, cell-based; outline: as §1
[21] = Cell cycle arrest in human KB/HeLa cells assessed as G2/M phase accumulation at 10 nM after 24 hrs by FACS analysis; type: functional, cell-based; outline: as §1
[22] = test system: P388; assay: Antiproliferative activity against doxorubicin-resistant mouse P388 cells expressing MDR1 protein after 48 hrs by XTT assay; type: functional, cell-based; conditions: P388, 48 h
Outline: (§3)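 XTT metabolic-activity read-out of proliferation. Cells were seeded at 1 × 10³-8 × 10⁴ cells/well for logarithmic growth and exposed to a range of compound concentrations for 48 h. IC50 came from nonlinear regression of dose-response curves, with at least two replicates. The P388/Adr subline was doxorubicin-selected with elevated MDR-1.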

[23] = Cell cycle arrest in human KB/HeLa cells assessed as G1 phase accumulation at 100 nM after 24 hrs by FACS analysis; type: functional, cell-based; outline: as §1
[24] = Cell cycle arrest in human KB/HeLa cells assessed as S phase accumulation at 31.6 nM after 24 hrs by FACS analysis; type: functional, cell-based; outline: as §1
[25] = test system: L1210; assay: Antiproliferative activity against mouse L1210 cells after 48 hrs by XTT assay; type: functional, cell-based; conditions: L1210, 48 h; outline: as §3
[26] = Cell cycle arrest in human KB/HeLa cells assessed as G2/M phase accumulation after 24 hrs by FACS analysis; type: functional, cell-based; outline: as §1
[27] = Cell cycle arrest in human KB/HeLa cells assessed as G1 phase accumulation at 316 nM after 24 hrs by FACS analysis; type: functional, cell-based; outline: as §1
[28] = Cell cycle arrest in human KB/HeLa cells assessed as S phase accumulation at 100 nM after 24 hrs by FACS analysis; type: functional, cell-based; outline: as §1
[29] = Cell cycle arrest in human KB/HeLa cells assessed as G2/M phase accumulation at 100 nM after 24 hrs by FACS analysis; type: functional, cell-based; outline: as §1
[30] = Cell cycle arrest in human KB/HeLa cells assessed as G1 phase accumulation at 1000 nM after 24 hrs by FACS analysis; type: functional, cell-based; outline: as §1
[31] = Antiproliferative activity against rat LT12 cells after 48 hrs by XTT assay; type: functional, cell-based; conditions: LT12, 48 h; outline: as §3
[32] = test system: K562; assay: Antiproliferative activity against human K562 cells after 48 hrs; type: functional, cell-based; conditions: K562, 48 h
Outline: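 K562 cells (RPMI 1640, 10% FBS, 37 °C, 5% CO2) plated at 2 × 10⁵ cells/mL. Compounds dissolved in DMSO/methanol 1:1, vehicle 0.5%. Cells counted in a Neubauer chamber after 48 h and expressed as % of untreated control. Triplicate wells, three experiments. IC50 from nonlinear regression.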

[33] = test system: L1210; assay: Antiproliferative activity against vincristine-resistance MRP1 negative mouse L1210 cells expressing human MDR1 after 48 hrs by XTT assay; type: functional, cell-based; conditions: L1210, 48 h; outline: as §2
[34] = Cell cycle arrest in human KB/HeLa cells assessed as G2/M phase accumulation at 1 nM after 24 hrs by FACS analysis; type: functional, cell-based; outline: as §1
[35] = test system: NCI-H460; assay: Antiproliferative activity against human NCI-H460 cells by XTT assay; type: functional, cell-based; outline: as §2
[36] = test system: RKO; assay: Antiproliferative activity against human RKO cells by XTT assay; type: functional, cell-based
Outline: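 RKO colon cells with ecdysone-inducible p27Kip1. Day 1: plated with or without 3 µM ponasterone A for 24 h, giving G1 arrest when induced (2 × 10⁴ cells/well induced; 6 × 10³ not induced). Day 2: compound added (DMSO control) for 48 h at 37 °C, then standard XTT. At least duplicate. IC50 by nonlinear regression.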

[37] = test system: P388; assay: Antiproliferative activity against mouse P388 cells after 48 hrs by XTT assay; type: functional, cell-based; conditions: P388, 48 h; outline: as §3
[38] = biological target: T1, Tubulin; assay: Inhibition of pig brain tubulin polymerization after 30 mins by turbidimetric assay
Outline: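 Microtubule protein from porcine brain (80–90% tubulin, 10–20% MAPs), purified by two disassembly/reassembly cycles. Assay buffer: 20 mM PIPES pH 6.8, 80 mM NaCl, 0.5 mM MgCl2, 1 mM EGTA, 1 mM DTT. Protein at 1.2 mg/mL with 0.6 mM GTP final, 1% DMSO final, 37 °C.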

[39] = Cell cycle arrest in human KB/HeLa cells assessed as G1 phase accumulation at 0.3 nM after 24 hrs by FACS analysis; type: functional, cell-based; outline: as §1
[40] = Antiproliferative activity against rat LT12 cells ectopic expression of human MDR1 after 48 hrs by XTT assay; type: functional, cell-based; conditions: LT12, 48 h; outline: as §2
[41] = Cell cycle arrest in human KB/HeLa cells assessed as S phase accumulation at 1000 nM after 24 hrs by FACS analysis; type: functional, cell-based; outline: as §1
[42] = test system: SK-OV-3; assay: Antiproliferative activity against human SKOV3 cells by XTT assay; type: functional, cell-based; outline: as §3
[43] = Cell cycle arrest in human KB/HeLa cells assessed as G2/M phase accumulation at 316 nM after 24 hrs by FACS analysis; type: functional, cell-based; outline: as §1
[44] = Cell cycle arrest in human KB/HeLa cells assessed as S phase accumulation at 0.3 nM after 24 hrs by FACS analysis; type: functional, cell-based; outline: as §1

Structure (SMILES): COc1ccc(C(=O)C=C2c3ccccc3C(=O)c3ccccc32)cc1
- Activity [1]: 57.5%
- Activity [2]: 26.1%
- IC50 [3]: > 9000 nM
- Activity [4]: 11.8%
- Activity [5]: 26%
- IC50 [6]: 60 nM
- Activity [7]: 88.5%
- IC50 [8]: 60 nM
- IC50 [9]: > 100000 nM
- Activity [10]: 10.8%
- Activity [11]: 62%
- Activity [12]: 26.2%
- Activity [13]: 13.2%
- Activity [14]: 6.2%
- Activity [15]: 62.3%
- Activity [16]: 8.4%
- IC50 [17]: 400 nM
- Activity [18]: 26.1%
- Activity [19]: 62.7%
- Activity [20]: 60.7%
- Activity [21]: 11.3%
- IC50 [22]: 50 nM
- Activity [23]: 8.4%
- Activity [24]: 34.1%
- IC50 [25]: 50 nM
- EC50 [26]: 90 nM
- Activity [27]: 1%
- Activity [28]: 16.7%
- Activity [29]: 74.9%
- Activity [30]: 2.3%
- IC50 [31]: 50 nM
- IC50 [32]: 70 nM
- IC50 [33]: 50 nM
- Activity [34]: 11.6%
- IC50 [35]: 70 nM
- IC50 [36]: 80 nM
- IC50 [37]: 40 nM
- IC50 [38]: 520 nM
- Activity [39]: 62.1%
- IC50 [40]: 50 nM
- Activity [41]: 9.2%
- IC50 [42]: 60 nM
- Activity [43]: 92.8%
- Activity [44]: 27.1%

Structure (SMILES): COc1ccc(C(=O)C=C2c3ccccc3C(=O)c3ccccc32)cc1OC
- IC50 [3]: > 9000 nM
- IC50 [6]: 1080 nM
- IC50 [8]: 2700 nM
- IC50 [22]: 1100 nM
- IC50 [25]: 970 nM
- IC50 [31]: 370 nM
- IC50 [32]: 1300 nM
- IC50 [33]: 970 nM
- IC50 [35]: 1400 nM
- IC50 [36]: 510 nM
- IC50 [37]: 900 nM
- IC50 [38]: 6000 nM
- IC50 [40]: 440 nM
